Columns and labels:
[1] = system: U-937; test: Cytotoxicity against human U937 cells assessed as reduction in cell viability after 72 hrs by CCK8 assay; format: functional, cell-based
How it was run: (§1)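 Cells kept in RPMI or DMEM with 10% FBS and 1% penicillin/streptomycin at 37 °C in 5% CO2. Seeded at 400-800 cells/well in 384-well plates and exposed to varying compound concentrations, with solution-only control, for 72 h. CCK8 reagent added, then absorbance read at 450 nm. Plinabulin and TSA were positive controls. Mean SD of three experiments.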

[2] = system: HL-60; test: Cytotoxicity against human HL60 cells assessed as reduction in cell viability after 72 hrs by CCK8 assay; format: functional, cell-based; how it was run: as §1
[3] = system: HeLa; test: Cytotoxicity against human HeLa cells assessed as reduction in cell viability after 72 hrs by CCK8 assay; format: functional, cell-based; how it was run: as §1
[4] = system: NCI-H1975; test: Cytotoxicity against human NCI-H1975 cells assessed as reduction in cell viability after 72 hrs by CCK8 assay; format: functional, cell-based; how it was run: as §1
[5] = Cytotoxicity against human HuH7 cells assessed as reduction in cell viability after 72 hrs by CCK8 assay; format: functional, cell-based, Huh-7; how it was run: as §1
[6] = system: K562; test: Cytotoxicity against human K562 cells assessed as reduction in cell viability after 72 hrs by CCK8 assay; format: functional, cell-based; how it was run: as §1
[7] = system: MCF7; test: Cytotoxicity against human MCF7 cells assessed as reduction in cell viability after 72 hrs by CCK8 assay; format: functional, cell-based; how it was run: as §1
[8] = system: A549; test: Cytotoxicity against human A549 cells assessed as reduction in cell viability after 72 hrs by CCK8 assay; format: functional, cell-based; how it was run: as §1
[9] = Cytotoxicity against human BGC823 cells assessed as reduction in cell viability after 72 hrs by CCK8 assay; format: functional, cell-based, BGC-823; how it was run: as §1
[10] = system: MOLT-4; test: Cytotoxicity against human MOLT4 cells assessed as reduction in cell viability after 72 hrs by CCK8 assay; format: functional, cell-based; how it was run: as §1
[11] = Homo sapiens, U-937, 72 h, read-out: IC50
[12] = Homo sapiens, HL-60, 72 h, read-out: IC50
[13] = Homo sapiens, HeLa, 72 h, read-out: IC50
[14] = Homo sapiens, NCI-H1975, 72 h, read-out: IC50
[15] = Homo sapiens, Huh-7, 72 h, read-out: IC50
[16] = Homo sapiens, K562, 72 h, read-out: IC50
[17] = Homo sapiens, MCF7, 72 h, read-out: IC50
[18] = Homo sapiens, A549, 72 h, read-out: IC50
[19] = Homo sapiens, BGC-823, 72 h, read-out: IC50
[20] = Homo sapiens, MOLT-4, 72 h, read-out: IC50

| Structure (SMILES) | IC50 [1, 11] [µM] | IC50 [2, 12] [µM] | IC50 [3, 13] [µM] | IC50 [4, 14] [µM] | IC50 [5, 15] [µM] | IC50 [6, 16] [µM] | IC50 [7, 17] [µM] | IC50 [8, 18] [µM] | IC50 [9, 19] [µM] | IC50 [10, 20] [µM] | IC50 ([1]; u-937) | IC50 ([2]; hl-60) | IC50 ([3]; hela) | IC50 ([4]; nci-h1975) | IC50 ([5]; huh-7) | IC50 ([6]; k562) | IC50 ([10]; molt-4) | IC50 ([7]; mcf7) | IC50 ([8]; a549) | IC50 ([9]; bgc-823) |
| --- | --- | --- | --- | --- | --- | --- | --- | --- | --- | --- | --- | --- | --- | --- | --- | --- | --- | --- | --- | --- |
| COc1ccccc1/C=c1\c(=O)[nH]/c(=C/c2ccccc2Cl)c(=O)n1C | 0.1 | 0.2 | 0.3 | 0.2 | 0.3 | 0.11 | 0.2 | 0.3 | 0.3 | – | – | – | – | – | – | – | – | – | – | – |
| C=CCn1c(=O)/c(=C\c2ccccc2Cl)[nH]c(=O)/c1=C\c1ccccc1OC | 0.7 | 4.2 | 5.1 | 9.2 | 6.4 | 2.5 | 4.7 | 5.3 | 4.6 | 4.4 | – | – | – | – | – | – | – | – | – | – |
| C=CCn1c(=O)/c(=C\c2cccc(Br)c2)[nH]c(=O)/c1=C\c1cccc(Br)c1 | – | – | – | – | – | – | – | – | – | – | Not Active | Not Active | Not Active | Not Active | Not Active | Not Active | Not Active | Not Active | Not Active | Not Active |
| C=CCn1c(=O)/c(=C\c2cccc(C)c2)[nH]c(=O)/c1=C\c1ccccc1OC | 5.1 | 16.7 | 19.3 | 32.8 | 21.4 | 8.8 | 20.7 | 22.7 | 20.4 | 16 | – | – | – | – | – | – | – | – | – | – |
| C=CCn1c(=O)/c(=C\c2cc(Br)ccc2F)[nH]c(=O)/c1=C\c1ccccc1OC | 4.7 | 17.4 | 34.6 | – | – | 5.1 | 28.1 | – | – | 12.9 | – | – | – | Not Active | Not Active | – | – | – | Not Active | Not Active |
| C=CCn1c(=O)/c(=C\c2ccc(Cl)c(Cl)c2)[nH]c(=O)/c1=C\c1ccccc1 | – | – | – | – | – | – | – | – | – | – | Not Active | Not Active | Not Active | Not Active | Not Active | Not Active | Not Active | Not Active | Not Active | Not Active |
| C=CCn1c(=O)/c(=C\c2ccccc2C(F)(F)F)[nH]c(=O)/c1=C\c1ccccc1OC | 1.5 | 4.6 | 4.6 | 14.5 | 9.5 | 2.7 | 6.5 | 7 | 5.1 | 4.4 | – | – | – | – | – | – | – | – | – | – |
| C=CCn1c(=O)/c(=C\c2ccccc2OC)[nH]c(=O)/c1=C\c1ccccc1OC | 5.1 | 15.7 | 6.9 | 21.5 | 21.2 | 7.4 | 41.1 | 22.4 | 13.4 | 13.1 | – | – | – | – | – | – | – | – | – | – |
| COc1ccccc1/C=c1\c(=O)[nH]/c(=C/c2cccc(Cl)c2Cl)c(=O)n1C | 0.1 | 0.2 | 0.2 | 0.3 | 0.3 | 0.11 | 0.2 | 0.2 | 0.3 | – | – | – | – | – | – | – | – | – | – | – |
| C=CCn1c(=O)/c(=C\c2ccc(Cl)c(Cl)c2)[nH]c(=O)/c1=C\c1ccccc1OC | – | – | – | – | – | – | – | – | – | – | Not Active | Not Active | Not Active | Not Active | Not Active | Not Active | Not Active | Not Active | Not Active | Not Active |
| C=CCn1c(=O)/c(=C\c2ccc(C)cc2)[nH]c(=O)/c1=C\c1ccccc1OC | – | – | – | – | – | – | – | – | – | – | Not Active | Not Active | Not Active | Not Active | Not Active | Not Active | Not Active | Not Active | Not Active | Not Active |
| C=CCn1c(=O)/c(=C\c2ccccc2F)[nH]c(=O)/c1=C\c1ccccc1OC | 5.5 | 18.5 | 45 | 25.1 | 31.3 | 5.6 | 23 | – | 18.9 | 20 | – | – | – | – | – | – | – | – | Not Active | – |
| CC(/C=C/C(=O)NO)=C\[C@@H](C)C(=O)c1ccc(N(C)C)cc1 [TRICHOSTATIN] | 0.1 | 0.08 | 0.11 | 0.21 | 0.1 | 0.41 | 0.06 | 0.05 | 0.08 | 0.03 | – | – | – | – | – | – | – | – | – | – |
| CC(C)(C)c1[nH]cnc1/C=c1\[nH]c(=O)/c(=C/c2ccccc2)[nH]c1=O [PLINABULIN] | 0.006 | 0.01 | 0.01 | 0.011 | 0.031 | 0.008 | 0.01 | 0.01 | 0.009 | – | – | – | – | – | – | – | – | – | – | – |
| C=CCn1c(=O)/c(=C\c2ccc(F)c(Br)c2)[nH]c(=O)/c1=C\c1ccccc1OC | – | – | – | – | – | – | – | – | – | – | Not Active | Not Active | Not Active | Not Active | Not Active | Not Active | Not Active | Not Active | Not Active | Not Active |
| C=CCn1c(=O)/c(=C\c2cccc(F)c2)[nH]c(=O)/c1=C\c1ccccc1OC | 2.5 | 8.89 | 9.1 | 25.6 | 27.2 | 4.1 | 13.7 | 19.7 | 5.6 | 6.5 | – | – | – | – | – | – | – | – | – | – |
| COc1ccccc1/C=c1/[nH]c(=O)/c(=C\c2ccccc2OC)n(C)c1=O | 1.5 | 16.2 | – | 16.9 | – | 2.2 | 9 | 7 | – | – | – | – | Not Active | – | Not Active | – | – | – | – | Not Active |
| C=CCn1c(=O)/c(=C\c2cccc(Cl)c2)[nH]c(=O)/c1=C\c1ccccc1OC | 1.2 | 4.5 | 5.5 | 5.1 | 8.9 | 2.7 | 5.2 | 5.2 | 4.6 | 4.9 | – | – | – | – | – | – | – | – | – | – |
| COc1ccccc1/C=c1/[nH]c(=O)/c(=C\c2ccccc2OC)[nH]c1=O | – | – | – | – | – | – | – | – | – | – | Not Active | Not Active | Not Active | Not Active | Not Active | Not Active | – | Not Active | Not Active | Not Active |
| COc1ccccc1/C=c1/[nH]c(=O)/c(=C\c2cccc(Cl)c2Cl)[nH]c1=O | – | – | – | – | – | – | – | – | – | – | Not Active | Not Active | Not Active | Not Active | Not Active | Not Active | – | Not Active | Not Active | Not Active |
